Measurements as given in paper PMC11463018 (Journal of Enzyme Inhibition and Medicinal Chemistry, 2024).

Tests used:
[1] = target: JAK1 (Homo sapiens, UniProt P23458); assay: Kinase inhibition assay; format: biochemical
[2] = system: MDA-MB-231; assay: cells; format: cell-based; conditions: Homo sapiens, MDA-MB-231, read-out: Antiproliferative effect IC50, MDA-MB-231
[3] = target: T1, HDAC6 (Homo sapiens, UniProt Q9UBN7); assay: In vitro HDAC enzyme assay; format: biochemical
T1 sequence (Q9UBN7 1-1215): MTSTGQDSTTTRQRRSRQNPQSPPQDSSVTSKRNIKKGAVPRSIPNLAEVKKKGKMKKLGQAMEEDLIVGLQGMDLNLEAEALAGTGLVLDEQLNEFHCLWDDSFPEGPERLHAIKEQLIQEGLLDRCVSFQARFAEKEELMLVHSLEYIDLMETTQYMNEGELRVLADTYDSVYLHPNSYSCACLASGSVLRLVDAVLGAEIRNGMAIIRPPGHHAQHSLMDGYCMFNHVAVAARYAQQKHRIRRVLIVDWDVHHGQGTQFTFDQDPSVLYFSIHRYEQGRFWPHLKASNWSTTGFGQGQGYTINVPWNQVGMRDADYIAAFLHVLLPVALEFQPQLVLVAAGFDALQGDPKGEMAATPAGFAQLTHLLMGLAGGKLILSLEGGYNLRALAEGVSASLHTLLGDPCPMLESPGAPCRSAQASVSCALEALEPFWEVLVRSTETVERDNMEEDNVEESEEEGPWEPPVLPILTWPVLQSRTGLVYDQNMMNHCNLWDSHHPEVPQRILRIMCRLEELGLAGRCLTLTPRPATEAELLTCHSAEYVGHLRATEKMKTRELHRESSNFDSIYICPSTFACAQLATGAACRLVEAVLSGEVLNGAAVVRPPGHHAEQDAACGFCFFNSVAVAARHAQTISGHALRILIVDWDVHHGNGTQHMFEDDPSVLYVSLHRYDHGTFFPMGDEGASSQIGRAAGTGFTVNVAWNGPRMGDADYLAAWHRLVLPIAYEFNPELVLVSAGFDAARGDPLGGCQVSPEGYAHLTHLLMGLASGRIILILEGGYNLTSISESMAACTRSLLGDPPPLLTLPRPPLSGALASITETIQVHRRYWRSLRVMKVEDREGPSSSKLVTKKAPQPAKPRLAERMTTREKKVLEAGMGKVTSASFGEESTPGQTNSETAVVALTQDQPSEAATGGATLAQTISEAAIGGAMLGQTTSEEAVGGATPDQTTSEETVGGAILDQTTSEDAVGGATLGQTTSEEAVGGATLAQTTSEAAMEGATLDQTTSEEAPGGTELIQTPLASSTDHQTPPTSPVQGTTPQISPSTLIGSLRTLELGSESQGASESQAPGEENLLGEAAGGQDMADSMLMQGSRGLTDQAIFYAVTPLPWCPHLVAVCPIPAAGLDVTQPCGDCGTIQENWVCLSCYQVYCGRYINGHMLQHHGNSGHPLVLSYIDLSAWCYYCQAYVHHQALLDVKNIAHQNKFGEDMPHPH

[4] = system: RPMI-8226; assay: cells; format: cell-based; conditions: Homo sapiens, RPMI-8226, read-out: Antiproliferative effect IC50, RPMI-8226
[5] = Microsomal stability assay; format: in vitro ADME; conditions: human, human liver microsomes, pH 7.4
Summary of the method: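 Human liver microsomes at 0.8 mg/mL, with magnesium chloride and potassium phosphate buffer (pH 7.4), incubated with test compound at 0.5 μM. Mix prewarmed 5 min at 37 °C, then started with NADPH. Stopped at 0, 5, 10, 15, 30, 60 or 90 min with ice-cold ethyl acetate, spun 4000 rpm for 10 min at 4 °C. Supernatant analysed by LC-MS/MS and half-life determined.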

Chain of JAK1 (P23458 whole entry): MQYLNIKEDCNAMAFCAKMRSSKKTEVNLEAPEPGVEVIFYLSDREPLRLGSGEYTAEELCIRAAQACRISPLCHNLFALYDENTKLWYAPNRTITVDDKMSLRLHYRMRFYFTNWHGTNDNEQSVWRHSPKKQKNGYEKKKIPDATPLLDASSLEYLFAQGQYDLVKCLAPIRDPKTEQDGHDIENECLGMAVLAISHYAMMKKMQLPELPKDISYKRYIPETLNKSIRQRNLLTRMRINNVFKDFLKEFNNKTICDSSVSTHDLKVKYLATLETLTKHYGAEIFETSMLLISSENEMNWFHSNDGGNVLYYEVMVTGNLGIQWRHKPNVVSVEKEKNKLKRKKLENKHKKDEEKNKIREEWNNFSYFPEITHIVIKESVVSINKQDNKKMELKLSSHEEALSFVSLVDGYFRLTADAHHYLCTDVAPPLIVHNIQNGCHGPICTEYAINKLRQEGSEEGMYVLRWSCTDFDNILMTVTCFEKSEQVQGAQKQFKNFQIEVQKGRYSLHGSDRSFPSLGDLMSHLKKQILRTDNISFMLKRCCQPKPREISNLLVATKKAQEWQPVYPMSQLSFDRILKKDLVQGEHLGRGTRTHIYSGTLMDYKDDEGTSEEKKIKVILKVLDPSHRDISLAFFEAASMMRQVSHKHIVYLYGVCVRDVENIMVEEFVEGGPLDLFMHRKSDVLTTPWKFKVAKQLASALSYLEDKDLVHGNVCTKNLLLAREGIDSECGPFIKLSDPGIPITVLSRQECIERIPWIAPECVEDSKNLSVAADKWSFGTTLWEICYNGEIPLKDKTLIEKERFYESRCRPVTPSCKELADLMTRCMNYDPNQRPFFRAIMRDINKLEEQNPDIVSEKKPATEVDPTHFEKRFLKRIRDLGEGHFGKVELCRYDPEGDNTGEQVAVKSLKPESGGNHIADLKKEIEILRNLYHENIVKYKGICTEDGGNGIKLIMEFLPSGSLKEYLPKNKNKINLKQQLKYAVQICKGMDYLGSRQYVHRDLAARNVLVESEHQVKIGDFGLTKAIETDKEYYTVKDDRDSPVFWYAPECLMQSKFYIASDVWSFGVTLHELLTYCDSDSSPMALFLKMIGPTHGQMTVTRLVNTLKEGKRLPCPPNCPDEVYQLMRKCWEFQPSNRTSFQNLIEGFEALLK

Row | SMILES | IC50 [1] [nM] | IC50 [2] [nM] | IC50 [3] [nM] | IC50 [4] [nM] | half-life at 0.5 μM [5] [h]
1 | COc1ccccc1-c1cccc2nc(NCc3ccc(C(=O)NO)cc3)nn12 [Compound 16d, N-hydroxy-4-(((5–(2-methoxyphenyl)-[1,2, 4]triazolo[1,5-a]pyridin-2-yl)amino)methyl)benzamide] | 750 ± 30 |  | 10.2 ± 0.8 |  | 
2 | Cc1ccccc1-c1cccc2nc(NCc3ccc(C(=O)NO)cc3)nn12 [Compound 16g, N-hydroxy-4-(((5-(o-tolyl)-[1,2, 4]triazolo[1,5-a]pyridin-2-yl)amino)methyl)benzamide] | 550 ± 32 |  | 16 ± 1.1 |  | 
3 | O=C(NO)c1ccc(CNc2nc3cccc(-c4ccccc4Cl)n3n2)cc1 [Compound 16i, 4-(((5–(2-chlorophenyl)-[1,2, 4]triazolo[1,5-a]pyridin-2-yl)amino)methyl)-N-hydroxybenzamide] | 400 ± 28 |  | 12.2 ± 0.3 |  | 
4 | O=C(NO)c1ccc(CNc2nc3cccc(-c4ccc(Cl)c(Cl)c4)n3n2)cc1 [Compound 16k, 4-(((5–(3,4-dichlorophenyl)-[1,2, 4]triazolo[1,5-a]pyridin-2-yl)amino)methyl)-N-hydroxybenzamide] | 390 ± 24 |  | 6.15 ± 0.12 |  | 
5 | O=C(NO)c1ccc(CNc2nc3cccc(-c4ccc(C(F)(F)F)cc4)n3n2)cc1 [Compound 16l, N-hydroxy-4-(((5–(4-(trifluoromethyl)phenyl)-[1,2, 4]triazolo[1,5-a]pyridin-2-yl)amino)methyl)benzamide] | 460 ± 8 |  | 11.4 ± 0.88 |  | 
6 | O=C(NO)c1ccc(CNc2nc3cccc(-c4cc(C(F)(F)F)cc(C(F)(F)F)c4)n3n2)cc1 [Compound 16m, 4-(((5–(3,5-bis(trifluoromethyl)phenyl)-[1,2, 4]triazolo[1,5-a]pyridin-2-yl)amino)methyl)-N-hydroxybenzamide] | 685 ± 50 |  | 20.5 ± 0.78 |  | 
7 | O=C(Nc1nc2cccc(-c3ccc(CN4CCS(=O)(=O)CC4)cc3)n2n1)C1CC1 [Filgotinib, reference compound] |  | 27200 ± 1500 |  | 17500 ± 1000 | 
8 | O=C(CCCCCCC(=O)Nc1ccccc1)NO [SAHA, vorinostat, reference compound] |  |  |  |  | 6.8

Continued, values first:

Row | IC50 [1] [nM] | IC50 [2] [nM] | IC50 [3] [nM] | IC50 [4] [nM] | half-life at 0.5 μM [5] [h] | SMILES
9 | 320 ± 18 | 900 ± 30 | 9.5 ± 0.72 | 460 ± 30 |  | O=C(NO)c1ccc(CNc2nc3cccc(-c4ccccc4)n3n2)cc1 [Compound 16a, N-hydroxy-4-(((5-phenyl-[1,2, 4]triazolo[1,5-a]pyridin-2-yl)amino)methyl)benzamide]
10 | 146 ± 8.5 | 840 ± 40 | 8.75 ± 0.46 | 290 ± 10 |  | COc1ccc(-c2cccc3nc(NCc4ccc(C(=O)NO)cc4)nn23)cc1 [Compound 16b, N-hydroxy-4-(((5–(4-methoxyphenyl)-[1,2, 4]triazolo[1,5-a]pyridin-2-yl)amino)methyl)benzamide]
11 | 190 ± 10 | 950 ± 20 | 8.4 ± 0.39 | 310 ± 20 |  | COc1cccc(-c2cccc3nc(NCc4ccc(C(=O)NO)cc4)nn23)c1 [Compound 16c, N-hydroxy-4-(((5–(3-methoxyphenyl)-[1,2, 4]triazolo[1,5-a]pyridin-2-yl)amino)methyl)benzamide]
12 | 304 ± 16 |  | 11 ± 0.7 |  |  | Cc1ccc(-c2cccc3nc(NCc4ccc(C(=O)NO)cc4)nn23)cc1 [Compound 16e, N-hydroxy-4-(((5-(p-tolyl)-[1,2, 4]triazolo[1,5-a]pyridin-2-yl)amino)methyl)benzamide]
13 | 315 ± 15 |  | 13.7 ± 0.88 |  |  | Cc1cccc(-c2cccc3nc(NCc4ccc(C(=O)NO)cc4)nn23)c1 [Compound 16f, N-hydroxy-4-(((5-(m-tolyl)-[1,2, 4]triazolo[1,5-a]pyridin-2-yl)amino)methyl)benzamide]
14 | 365 ± 25 |  | 9.65 ± 0.23 |  |  | O=C(NO)c1ccc(CNc2nc3cccc(-c4cccc(Cl)c4)n3n2)cc1 [Compound 16h, 4-(((5–(3-chlorophenyl)-[1,2, 4]triazolo[1,5-a]pyridin-2-yl)amino)methyl)-N-hydroxybenzamide]
15 | 295 ± 16 | 880 ± 60 | 8.9 ± 0.16 | 280 ± 60 |  | O=C(NO)c1ccc(CNc2nc3cccc(-c4ccc(F)cc4)n3n2)cc1 [Compound 16j, 4-(((5–(4-fluorophenyl)-[1,2, 4]triazolo[1,5-a]pyridin-2-yl)amino)methyl)-N-hydroxybenzamide]
